Consider 16 compounds from ChEMBL document CHEMBL1949639, “New losartan-hydrocaffeic acid hybrids as antihypertensive-antioxidant dual drugs: Ester, amide and amine linkers” (2012).

Experiment [1] in a line: Antioxidant activity assessed as trolox equivalent of ABTS radical scavenging activity relative to control. The format is functional. Summed up:
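Metmyoglobin/H2O2 oxidation of ABTS to its radical, read as absorbance at 600 nm in 96-well format. Samples taken from K2CO3-solubilised stocks diluted in PBS. Activity expressed as TEAC: the concentration (mM) giving the same percentage change in ABTS radical absorbance as 1 mM Trolox.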

A short description of experiment [2]: Antihypertensive activity against angiotensin-2-induced cell contraction in Wistar rat VSMC assessed as changes in planar cell surface area after 30 mins by planimetric technique. The format is functional. Summed up: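 VSMC from thoracic aortas of Wistar rats, collagenase-digested, grown in DMEM/Ham's F-12 with 10% foetal calf serum at 37 °C, 5% CO2, used at passages 3–5. Cells in Tris-glucose buffer pH 7.45 with angiotensin II plus compound, […], for 30 min. Photographed at 0 and 30 min, planar surface area by planimetry. 4–8 cells per experiment, mean of 5 experiments gives percent inhibition of contraction.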

A further experiment concerns Rattus norvegicus. The experiment in a line: Antihypertensive activity in Wistar rat assessed as decrease of L-NAME-induced systolic arterial pressure at 20 mg/kg, po administered with drinking water qd for 3 days by sphygmomanometer. The format is functional, Artery. Conditions: dose 30 mg/kg, in the assay text read “30 mg/kg” for “20 mg/kg”. In outline: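 Two-month-old male Wistar rats received L-NAME in drinking water (20 mg/kg/day). After one week, losartan (20 mg/kg/day) or hybrids (30 mg/kg/day) were given daily in drinking water for three days. At least six animals per group. Arterial pressure measured in conscious rats by tail-cuff sphygmomanometer.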

For `CCCCc1nc(Cl)c(C(=O)OCCCc2ccc(O)c(O)c2)n1Cc1ccc(-c2ccccc2-c2nn[nH]n2)cc1`, in experiment [1], the Ratio was found to be 0.1. The “inhibition (INH)” value in experiment [2] is recorded as 88%. The Activity in the experiment with Rattus norvegicus worked out at 9 mmHg.

Turning to `CCCCc1nc(Cl)c(CNC(=O)CCc2ccc(O)c(O)c2)n1Cc1ccc(-c2ccccc2-c2nn[nH]n2)cc1`, in experiment [1], the Ratio was 0.27. In addition, in experiment [2], the “inhibition (INH)” value was determined as 90%. Moreover, the Activity with Rattus norvegicus is recorded as 13 mmHg.

As for `O=C(O)/C=C/c1ccc(O)c(O)c1`, the Ratio in experiment [1] worked out at 0.2.

On to `O=C(O)c1ccc(O)c(O)c1`, for which the Ratio in experiment [1] turned out to be 0.153.

Take `CC[C@H](C)[C@H](NC(=O)[C@H](Cc1ccc(O)cc1)NC(=O)[C@@H](NC(=O)[C@H](CCCNC(=N)N)NC(=O)[C@@H](N)CC(=O)O)C(C)C)C(=O)N[C@@H](Cc1cnc[nH]1)C(=O)N1CCC[C@H]1C(=O)N[C@@H](Cc1ccccc1)C(=O)O` [ANGIOTENSIN II]: in experiment [2], the “inhibition (INH)” value came to 82%.

As for `CC(C)(C)c1cc(C(=O)O)cc(C(C)(C)C)c1O`, the Ratio in experiment [1] worked out at 0.181.

Take `CCCCc1nc(Cl)c(C(=O)NCCCc2ccc(O)c(O)c2)n1Cc1ccc(-c2ccccc2-c2nn[nH]n2)cc1`: the Ratio in experiment [1] came out at 0.17. In addition, the “inhibition (INH)” value in experiment [2] is reported as 93%. Besides, in the experiment on Rattus norvegicus, the Activity amounted to 1 mmHg.

Regarding `COc1cc(C(=O)O)cc(OC)c1O`, the Ratio in experiment [1] turned out to be 1.07.

For the compound `O=C(O)CCc1ccc(O)c(O)c1` [DIHYDROCAFFEIC ACID], the Ratio in experiment [1] amounted to 0.36. The “inhibition (INH)” value in experiment [2] is 85%.

`CC(C)(C)c1cc(CC(=O)O)cc(C(C)(C)C)c1O`: the Ratio in experiment [1] turned out to be 1.06.

In the case of `CCCCc1nc(Cl)c(COC(=O)CCc2ccc(O)c(O)c2)n1Cc1ccc(-c2ccccc2-c2nnn[nH]2)cc1`, the Ratio in experiment [1] turned out to be 0.31. Also, the “inhibition (INH)” value in experiment [2] was determined as 94%. Further, in the experiment on Rattus norvegicus, the Activity is 29 mmHg.

As to `CCCCc1nc(Cl)c(CO)n1Cc1ccc(-c2ccccc2-c2nnn[nH]2)cc1` [LOSARTAN], in experiment [1], the Ratio turned out to be 0.03. Besides, in experiment [2], the “inhibition (INH)” value came to 93%. Further, the Activity in the experiment with Rattus norvegicus is listed as 13 mmHg.

As to `CCCCc1nc(C(=O)OCCCc2ccc(O)c(O)c2)c(Cl)n1Cc1ccc(-c2ccccc2-c2nn[nH]n2)cc1`, in experiment [1], the Ratio came out at 0.24. Further, the “inhibition (INH)” value in experiment [2] is reported as 95%. For the same compound, the Activity in the experiment on Rattus norvegicus amounted to 14 mmHg.

Take `CCCCc1nc(Cl)c(C(=O)O)n1Cc1ccc(-c2ccccc2-c2nn[nH]n2)cc1`: the Ratio in experiment [1] worked out at 0.03.

Regarding `COc1cc(C(=O)O)ccc1O`, in experiment [1], the Ratio stood at 0.202.

On to `CCCCc1nc(Cl)c(CNCCCc2ccc(O)c(O)c2)n1Cc1ccc(-c2ccccc2-c2nn[nH]n2)cc1`, for which the Ratio in experiment [1] stood at 0.13. The “inhibition (INH)” value in experiment [2] is on record as 92%.
